Diaphorase act: compounds boosting diaphorase resazurin reduction – biochemical, uHTS, resorufin fluorescence, counter-screen for diaphorase-coupled primary assays, primary screen. Diaphorase/resazurin coupled assay, 16 min; hits give high values; 1 = vehicle wells, 0 = NADH-free wells. AID 1229, 2008. actives 0.005% (n = 190,000). activation factor at 20 µM;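 active means diaphorase activity raised at least twofold by the compound at 20 µM; inactive means activation factor below 2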
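test system = bacterial diaphorase enzyme (C. kluyveri) | quantity = enzyme 0.07 U/mL final | reagent = NADH substrate 0.114 mM plus resazurin dye 0.1 mM, final | incubation = 16 min enzyme reaction, ambient temperature | buffer or medium = HEPES pH 7.4 buffer with MgCl2 and Tween 20 | signal = fluorescence of resorufin, 544 nm excitation, 590 nm emission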
WT yeast gro inh: growth inhibition of WT strain, primary screen, mitochondrial fusion inhibitor project, WT and mutant strains, chemical genetic; actives 2.1% (n = 190,000); inhibition, % at 10 µM; mitochondrial fusion phenotypic screen; in the data active means inhibition above about 58%; tested in S. cerevisiae
Diaph inh CS: diaphorase inhibitors and chemical oxidizers, primary screen, counter-screen for diaphorase-coupled primary assays, biochemical, uHTS, resorufin fluorescence; diaphorase resazurin-to-resorufin fluorescence, NADH, 16 min; bacterial (C. kluyveri) enzyme, not human; inhibition, % at 20 µM; actives 0.69% (n = 190,000); AID 1217, 2008;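 active means primary screen inhibition at 20 µM above a set limit, cut at about 50% in these data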;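 further: plate controls were DMSO with full reaction for no effect and wells lacking NADH for full effect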
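Test system: diaphorase enzyme from Clostridium kluyveri; amount: diaphorase at 0.14 U/mL in enzyme working solution; detection: fluorescence of resorufin formed from resazurin, Ex 544/Em 590 nm; times: reaction incubation of 16 min at room temperature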
ROMK mod: ROMK potassium channel modulators, primary screen, cell-based, thallium flux, MLSMR library. Tet-inducible ROMK, thallium flux fluorescence; actives lie on both sides. B-score at 10 µM. actives 2% (n = 130,000);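 active means signal ratio slope over the read window, or its plate-corrected B-score, at least 3 SD from the plate mean, either direction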;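 further: B-score of the F/F0 ratio slope over 7 to 12 s after thallium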
Target sequence (P48048 whole entry, looked up): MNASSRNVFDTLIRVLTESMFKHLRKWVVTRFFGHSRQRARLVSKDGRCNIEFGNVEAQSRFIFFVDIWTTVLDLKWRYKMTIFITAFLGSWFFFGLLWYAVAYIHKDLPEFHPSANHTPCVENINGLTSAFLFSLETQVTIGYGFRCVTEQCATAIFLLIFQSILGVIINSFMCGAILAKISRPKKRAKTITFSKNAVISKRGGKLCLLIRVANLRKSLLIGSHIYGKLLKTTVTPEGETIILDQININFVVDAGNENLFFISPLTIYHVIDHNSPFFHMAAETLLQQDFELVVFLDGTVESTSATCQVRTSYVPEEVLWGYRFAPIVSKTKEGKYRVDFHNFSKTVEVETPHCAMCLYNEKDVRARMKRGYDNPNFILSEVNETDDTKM
Cl transport mod: KCC2 cotransporter modulators, thallium flux, primary screen, cell-based, HEK293 KCC2, FluoZin-2 fluorescence, MLSMR | actives 2.2% (n = 190,000) | Solute carrier family 12 member 5 (Homo sapiens), Q9H2X9 | KCC2 cells, thallium flux FluoZin-2 fluorescence | AID 1456, 2008 | B-score of Tl+ flux slope (higher = more flux/activation; lower = inhibition) at 10 µM;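 active means thallium flux slope and its plate-corrected score both differing from the plate sample mean at a set confidence after two filtering rounds, in either direction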;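 further: slope of fluorescence scaled to starting intensity during 10 to 20 s after thallium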
L major viab: Leishmania major promastigote growth inhibition, primary screen; Leishmania major promastigotes, resazurin fluorescence viability; inhibition, % at 10 µM; actives 9% (n = 200,000); AID 1063, 2008; in the data active means inhibition above about 50%;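 further: promastigotes grown with compound for 44 hours at 28 °C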
KCC2 sec1: KCC2 modulators in sodium-free buffer, confirmation, cell-based, HEK293 KCC2, thallium flux, secondary assay | shares compounds with Cl transport mod | FluoZin2 fluorescence; hits give high values | normalised thallium flux (F/F0 slope) at 10 µM | actives 15% (n = 3,700) | AID 1713, 2009;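 active means thallium flux slope above the same plate's solvent-only control mean plus 3 SD; inconclusive means the two replicate wells disagree; inactive means no significant difference from solvent-only control wells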
KCC2 bumet counter: thallium flux persisting under bumetanide in KCC2 cells, confirmation, counter-screen for KCC2 modulator project, cell-based, HEK293 KCC2, FluoZin2, secondary assay 3 | shares compounds with Cl transport mod | HEK293-KCC2 + bumetanide/ouabain; hits give high values | normalized thallium flux at 10 µM | actives 49% (n = 3,700);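 active means thallium entry rate above the same plate's blocked-transporter control wells by more than 3 SD; inconclusive means the two repeat wells disagree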;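 further: raw slope of fluorescence over initial fluorescence between 10 and 20 s after thallium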
KCC2 sec2: KCC2 modulators without ouabain present, confirmation, cell-based, HEK293 KCC2, thallium flux, FluoZin2, secondary assay 2. shares compounds with Cl transport mod. thallium flux FluoZin2 fluorescence; actives lie on both sides; F/F0 rise rate, 10–20 s post-thallium. normalized thallium flux at 10 µM. actives 23% (n = 3,700). AID 1715, 2009;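 active means thallium flux slope more than 3 SD above or below the plate's solvent-only control mean, mostly below; inconclusive means the two repeat wells disagreed; inactive means no significant shift from solvent-only controls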;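 further: raw slope with 0.1% DMSO as baseline and bumetanide as block control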
HEK counter1: thallium flux modulation in parental HEK cells, confirmation, counter-screen for KCC2 modulator project, cell-based, counterscreen 1; thallium flux rate (normalised fluorescence) at 10 µM; HEK293 parental cells, thallium flux FluoZin2, ouabain; baseline-ratio fluorescence slope, 10–20 s after thallium; shares compounds with Cl transport mod; AID 1716, 2009; actives 46% (n = 3,700);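 active means thallium flux rate significantly above the same plate's solvent-only control wells, beyond their mean plus 3 SD; inconclusive means the two replicate wells gave conflicting results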
KCC2 ouabain: KCC2 inhibitors and activators, ouabain retest, confirmation, HEK-KCC2 cells | raw Tl+ flux slope (below DMSO = inhibition, above = activation) at 10 µM | HEK293-KCC2, thallium flux FluoZin2 fluorescence; bidirectional: low = inhibitor, high = activator | shares compounds with Cl transport mod | actives 48% (n = 3,700) | AID 1717, 2009;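 active means thallium flux slope beyond 3 SD from same-plate DMSO control mean in most replicates, usually higher, sometimes lower; inconclusive means repeat tests gave conflicting results; inactive means no significant difference from controls in most replicates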;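 further: slope of initial-normalized fluorescence between seconds 10 and 20 after thallium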
HEK counter2: native HEK Tl+ uptake effects, second counter-screen – HEK cells, counterscreen 2, counter-screen for KCC2 modulator project, confirmation | thallium flux slope at 10 µM | shares compounds with Cl transport mod | HEK293 parental, thallium flux FluoZin-2 fluorescence slope | actives 33% (n = 3,700);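 active means thallium flux slope above the same plate's solvent-control mean plus 3 SD in both duplicate wells; inconclusive means duplicate wells that disagreed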;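 further: run without ouabain in cells lacking the KCC2 cotransporter; slope of fluorescence scaled to its starting value between 10 and 20 s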
An asterisk follows results filed as active. Rows were chosen to be rich in hits. Some 12% of all compounds tested hit in one or more screens of this group.

Results for S=c1[nH]nc(-c2cc(-c3ccccn3)nc3ccccc23)o1 ?
Cl transport mod: -0.53

Results for Cc1cc(NC(=O)C23CCC(C)(c4nc5cc(Cl)c(Cl)cc5nc42)C3(C)C)no1 (centres undefined) ?
ROMK mod: 0.85; Cl transport mod: -0.81; L major viab: -4

How did Cc1ccc(/C(O)=C2/C(=O)C(=O)N(CCN3CCOCC3)C2c2ccccn2)cc1 (centres undefined) do in these assays?
Diaphorase act: 0.9; WT yeast gro inh: -12; Diaph inh CS: 13; Cl transport mod: 2.7*; L major viab: -3; KCC2 sec1: 0.0079; KCC2 bumet counter: inconclusive; KCC2 sec2: 0.033; HEK counter1: inconclusive; KCC2 ouabain: 0.026; HEK counter2: 0.01

What do the screens show for `COc1ccc(/C=C2\C(=O)OCc3cc(OC)c(OC)cc32)cc1OC`?
Diaphorase act: 0.9; WT yeast gro inh: -3; Diaph inh CS: 9; Cl transport mod: 1.1; L major viab: 4

How did COC(=O)C1=C(Nc2ccccc2NS(=O)(=O)c2ccc(C(F)(F)F)cc2Cl)CSC1 do in these assays?
ROMK mod: -0.76; Cl transport mod: 5.5*; KCC2 sec1: 0.0074; KCC2 bumet counter: 0.011*; KCC2 sec2: 0.029; HEK counter1: 0.012*; KCC2 ouabain: inconclusive; HEK counter2: 0.012*

Results for CCCCC(c1nnnn1CC1CCCO1)N1CCN(c2nc3ccccc3s2)CC1 (centres undefined) ?
Diaphorase act: 0.7; WT yeast gro inh: 11; Diaph inh CS: 29; Cl transport mod: -4.1*; L major viab: 99*; KCC2 sec1: 0.0059; KCC2 bumet counter: 0.0041; KCC2 sec2: 0.023*; HEK counter1: inconclusive; KCC2 ouabain: 0.012*; HEK counter2: 0.0095

Results for Cn1[nH]c(C(F)(F)F)c(C=Nc2ccc(Cl)cc2)c1=O ?
Diaphorase act: 0.9; WT yeast gro inh: -4; Diaph inh CS: 12; ROMK mod: -0.41; Cl transport mod: 1.9; L major viab: 0

What do the screens show for `O=C(NC(=S)N1CCN(C/C=C/c2ccccc2)CC1)c1ccc(F)cc1`?
Cl transport mod: 151*; KCC2 sec1: 0.0099*; KCC2 bumet counter: 0.13*; KCC2 sec2: 0.11*; HEK counter1: 0.11*; KCC2 ouabain: 0.12*; HEK counter2: 0.11*

What do the screens show for `O=C(Nc1nnc(-c2cccc(F)c2)s1)Nc1ccccc1F`?
Diaphorase act: 1.2; WT yeast gro inh: 4; Diaph inh CS: -23; ROMK mod: 0.0066; Cl transport mod: 3.8*; L major viab: -5; KCC2 sec1: 0.0064; KCC2 bumet counter: 0.0048; KCC2 sec2: 0.031; HEK counter1: 0.0074; KCC2 ouabain: 0.02; HEK counter2: 0.011

How did O=C(NCC(=O)N(CC1CCCO1)C(C(=O)NC1CCCC1)c1cccnc1)c1ccco1 (centres undefined) do in these assays?
Diaphorase act: 0.9; WT yeast gro inh: -4; Diaph inh CS: 11; Cl transport mod: 0.66; L major viab: -5

How did Cc1cc(C)cc(NC(=S)N=Nc2c(O)n(C)c3ccc(S(=O)(=O)N4CCOCC4)cc23)c1 do in these assays?
Diaphorase act: 0.9; WT yeast gro inh: 6; Diaph inh CS: 7; Cl transport mod: 6.7*; L major viab: 25; KCC2 sec1: 0.0068; KCC2 bumet counter: 0.018*; KCC2 sec2: inconclusive; HEK counter1: 0.025*; KCC2 ouabain: 0.027*; HEK counter2: 0.017*

What do the screens show for `O=C(CCO)c1ccc(O)cc1`?
Diaphorase act: 0.8; WT yeast gro inh: 0; Diaph inh CS: 24; Cl transport mod: 0.22; L major viab: -10

Results for CCOC(=O)C(=O)Nc1ccc(Oc2ccccc2)cc1 ?
Diaphorase act: 0.6; WT yeast gro inh: -11; Diaph inh CS: 40; ROMK mod: -0.43; Cl transport mod: -4*; L major viab: -7; KCC2 sec1: 0.0089; KCC2 bumet counter: 0.0059; KCC2 sec2: 0.032; HEK counter1: 0.0069; KCC2 ouabain: 0.017*; HEK counter2: 0.011

Results for O=C(c1ccc(S(=O)(=O)N2CCOCC2)cc1)N(c1ccccn1)C1CCCCC1 ?
Cl transport mod: 0.29

What do the screens show for `CCN(CC)c1ccc(C(=O)OCC(=O)Nc2cccc(S(=O)(=O)NC3=NCCCCC3)c2)cc1`?
Diaphorase act: 1; WT yeast gro inh: -11; Diaph inh CS: -2; ROMK mod: -0.15; Cl transport mod: -1.7; L major viab: 1
